Active and inactive are the calls of the source. The calls are words filed in the database; no cut-off is given here.
Experiments:
[1] = biological target: T1, Leucine-rich repeat serine/threonine-protein kinase 2 (Homo sapiens, UniProt Q5S007); assay: Inhibition of wild type human GST-tagged LRRK2 (970 to 2527 residues) expressed in baculovirus expression system assessed as reduction in ADP formation at 10 uM using LRRKtide as substrate measured after 1 hr in presence of ATP by Adapta assay relative to control
Outline: (§1)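 Fluorescence immunoassay detecting ADP formed by the kinase reaction. Each compound screened at a single fixed concentration of 10 µM and reported as percent inhibition.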

[2] = Induction of neurogenesis in C57/BL6 mouse neural stem cells derived neurospheres isolated from adult ventricular-subventricular zone assessed as increase in total area of neurosphere at 1 to 5 uM measured after 4 days in presence of FGF or EGF by bright field microscopy analysis relative to control; assay type: functional
Outline: (§2)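 Primary neurospheres from adult mouse V-SVZ neural stem and progenitor cells, cultured 4 days with FGF and EGF and compound at 1 or 5 µM; DMSO vehicle control, PF06447475 as reference LRRK2 inhibitor. Proliferation read as total neurosphere area per bright-field field by ImageJ macro, expressed relative to DMSO (=100); 6 fields per triplicate, three independent experiments, mean ± SEM.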

Mus musculus [3] = organism: Mus musculus; assay: Induction of neurogenesis in C57/BL6 mouse neural stem cells derived neurospheres isolated from adult ventricular-subventricular zone assessed as increase in neurosphere size at 1 to 5 uM measured after 4 days in presence of FGF or EGF by bright field microscopy analysis; assay type: functional; outline: as §2
Mus musculus [4] = organism: Mus musculus; assay: Induction of neurogenesis in C57/BL6 mouse neuronal progenitor cells derived neurospheres isolated from adult ventricular-subventricular zone assessed as increase in neurosphere size at 1 to 5 uM measured after 4 days in presence of FGF or EGF by bright field microscopy analysis; assay type: functional; outline: as §2
[5] = biological target: T1, Leucine-rich repeat serine/threonine-protein kinase 2; assay: (§3) Inhibition of LRRK2 in human iPSC derived neuronal progenitor cells stably expressing TCF/LEF luciferase reporter gene assessed as modulation of Wnt/beta-catenin signaling pathway by measuring TCF/LEF dependent beta-catenin mediated transcriptional activity measured after 24 hrs in presence of Wnt3a by Steady-Glo luciferase assay relative to control
Outline: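 TCF/LEF luciferase reporter activity measured with Wnt3a supplied as conditioned medium from Wnt3a-expressing cells. Compounds screened at 1 and 10 µM. For dose curves, serial dilutions spanned 0.01–20.00 µM, with each concentration repeated eight times. Values are fold increase over DMSO vehicle (average ± SD for the curves).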

[6] = biological target: T1, Leucine-rich repeat serine/threonine-protein kinase 2; assay: Inhibition of wild type human GST-tagged LRRK2 (970 to 2527 residues) expressed in baculovirus expression system assessed as reduction in ADP formation using LRRKtide as substrate measured after 1 hr in presence of ATP by Adapta assay
Outline: (§4)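 Fluorescence immunoassay detecting ADP formed in the kinase reaction. Dose-response run at ten concentrations per compound in two independent experiments. IC50 given ± standard deviation.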

[7] = biological target: Leucine-rich repeat serine/threonine-protein kinase 2 (Homo sapiens, UniProt Q5S007, G2019S); assay: Inhibition of human GST-tagged LRRK2 G2019S mutant (970 to 2527 residues) expressed in baculovirus expression system assessed as reduction in ADP formation using LRRKtide as substrate measured after 1 hr in presence of ATP by Adapta assay; outline: as §4
[8] = biological target: T1, Leucine-rich repeat serine/threonine-protein kinase 2; assay: Inhibition of LRRK2 in human iPSC derived neuronal progenitor cells stably expressing TCF/LEF luciferase reporter gene assessed as increase in AXIN2 mRNA expression in presence of Wnt3a by TaqMan probe based RT-PCR analysis
[9] = biological target: T1, Leucine-rich repeat serine/threonine-protein kinase 2; assay: Inhibition of LRRK2 in human iPSC derived neuronal progenitor cells stably expressing TCF/LEF luciferase reporter gene assessed as increase in AXIN2 mRNA expression in absence of Wnt3a by TaqMan probe based RT-PCR analysis
[10] = biological target: T1, Leucine-rich repeat serine/threonine-protein kinase 2; assay: as §3, with “activity at 10 uM” for “activity”
Outline: (§5)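 TCF/LEF luciferase reporter assay in human cells stimulated with Wnt3a supplied as Wnt3a-expressing cell conditioned medium; compounds at fixed 1 or 10 µM. Reporter activity expressed as fold increase over DMSO vehicle.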

[11] = biological target: T1, Leucine-rich repeat serine/threonine-protein kinase 2; assay: as §3, with “activity at 1 uM” for “activity”; outline: as §5
[12] = tested on: Leucine-rich repeat serine/threonine-protein kinase 2 (Homo sapiens), Q5S007 [G2019S]; assay: Inhibition of human GST-tagged LRRK2 G2019S mutant (970 to 2527 residues) expressed in baculovirus expression system assessed as reduction in ADP formation at 10 uM using LRRKtide as substrate measured after 1 hr in presence of ATP by Adapta assay relative to control; outline: as §1
[13] = Permeability of compound in PBS/EtOH buffer (7:3) at 100 ul and pH 7.4 after 2 hrs and 30 mins by UV plate reader based PAMPA-BBB assay; assay type: ADME; conditions: read-out: permeability
Outline: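 PAMPA-BBB using porcine brain lipid membrane; in vitro permeability (Pe) determined alongside ten commercial drugs whose reported Pe values validated the assay; compounds classed CNS+ from Pe.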

[14] = biological target: T1, Leucine-rich repeat serine/threonine-protein kinase 2; assay: Inhibition of wild-type human partial length LRRK2 (H970 to E2527 residues) expressed in mammalian expression system at 10 uM by Kinomescan method relative to control
[15] = biological target: Leucine-rich repeat serine/threonine-protein kinase 2 (Mus musculus) (UniProt Q5S006); assay: Inhibition of LRRK2 in C57/BL6 mouse neural stem cells derived neurospheres isolated from adult ventricular-subventricular zone assessed as reduction in Rab10 phosphorylation at 10 uM using Rab10 as substrate measured after 7 days in presence of mitogens by Western blot analysis
Outline: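 Neurosphere cultures from adult mouse SVZ (2 male mice) grown 7 days with mitogens, treated with compound at 10 µM or DMSO. Cell pellets immunoblotted with monoclonal anti-phospho-Rab10 (T73); p-Rab10 quantified over three experiments, mean ± SEM.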

[16] = biological target: Leucine-rich repeat serine/threonine-protein kinase 2 (Mus musculus) (UniProt Q5S006); assay: Inhibition of LRRK2 in C57/BL6 mouse neural stem cells derived neurospheres isolated from adult ventricular-subventricular zone assessed as increase in neurosphere proliferation at 1 uM measured after 4 days presence of FGF or EGF by bright field microscopy analysis
[17] = biological target: Leucine-rich repeat serine/threonine-protein kinase 2 (Mus musculus) (UniProt Q5S006); assay: Inhibition of LRRK2 in C57/BL6 mouse neural stem cells derived neurospheres isolated from adult ventricular-subventricular zone assessed as differentiation of neurospheres forming CNPase positive oligodendrocytes at 1 uM treated for 6 days and measured on day 7 by bisbenzimide staining based confocal microscopy
Outline: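 Dissociated adult V-SVZ neurosphere cells plated on poly-ornithine/fibronectin and cultured 6 days without mitogens with compound at 1 µM, PF-475 reference, DMSO control; fixed day 7. Immunostained for CNPase (oligodendrocytes), β3-tubulin, GFAP, bisbenzimide nuclei; confocal counts of positive cells as % of total; 4 fields per triplicate, two independent experiments, mean ± SEM.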

Leucine-rich repeat serine/threonine-protein kinase 2 (Mus musculus), sequence (Q5S006 whole entry): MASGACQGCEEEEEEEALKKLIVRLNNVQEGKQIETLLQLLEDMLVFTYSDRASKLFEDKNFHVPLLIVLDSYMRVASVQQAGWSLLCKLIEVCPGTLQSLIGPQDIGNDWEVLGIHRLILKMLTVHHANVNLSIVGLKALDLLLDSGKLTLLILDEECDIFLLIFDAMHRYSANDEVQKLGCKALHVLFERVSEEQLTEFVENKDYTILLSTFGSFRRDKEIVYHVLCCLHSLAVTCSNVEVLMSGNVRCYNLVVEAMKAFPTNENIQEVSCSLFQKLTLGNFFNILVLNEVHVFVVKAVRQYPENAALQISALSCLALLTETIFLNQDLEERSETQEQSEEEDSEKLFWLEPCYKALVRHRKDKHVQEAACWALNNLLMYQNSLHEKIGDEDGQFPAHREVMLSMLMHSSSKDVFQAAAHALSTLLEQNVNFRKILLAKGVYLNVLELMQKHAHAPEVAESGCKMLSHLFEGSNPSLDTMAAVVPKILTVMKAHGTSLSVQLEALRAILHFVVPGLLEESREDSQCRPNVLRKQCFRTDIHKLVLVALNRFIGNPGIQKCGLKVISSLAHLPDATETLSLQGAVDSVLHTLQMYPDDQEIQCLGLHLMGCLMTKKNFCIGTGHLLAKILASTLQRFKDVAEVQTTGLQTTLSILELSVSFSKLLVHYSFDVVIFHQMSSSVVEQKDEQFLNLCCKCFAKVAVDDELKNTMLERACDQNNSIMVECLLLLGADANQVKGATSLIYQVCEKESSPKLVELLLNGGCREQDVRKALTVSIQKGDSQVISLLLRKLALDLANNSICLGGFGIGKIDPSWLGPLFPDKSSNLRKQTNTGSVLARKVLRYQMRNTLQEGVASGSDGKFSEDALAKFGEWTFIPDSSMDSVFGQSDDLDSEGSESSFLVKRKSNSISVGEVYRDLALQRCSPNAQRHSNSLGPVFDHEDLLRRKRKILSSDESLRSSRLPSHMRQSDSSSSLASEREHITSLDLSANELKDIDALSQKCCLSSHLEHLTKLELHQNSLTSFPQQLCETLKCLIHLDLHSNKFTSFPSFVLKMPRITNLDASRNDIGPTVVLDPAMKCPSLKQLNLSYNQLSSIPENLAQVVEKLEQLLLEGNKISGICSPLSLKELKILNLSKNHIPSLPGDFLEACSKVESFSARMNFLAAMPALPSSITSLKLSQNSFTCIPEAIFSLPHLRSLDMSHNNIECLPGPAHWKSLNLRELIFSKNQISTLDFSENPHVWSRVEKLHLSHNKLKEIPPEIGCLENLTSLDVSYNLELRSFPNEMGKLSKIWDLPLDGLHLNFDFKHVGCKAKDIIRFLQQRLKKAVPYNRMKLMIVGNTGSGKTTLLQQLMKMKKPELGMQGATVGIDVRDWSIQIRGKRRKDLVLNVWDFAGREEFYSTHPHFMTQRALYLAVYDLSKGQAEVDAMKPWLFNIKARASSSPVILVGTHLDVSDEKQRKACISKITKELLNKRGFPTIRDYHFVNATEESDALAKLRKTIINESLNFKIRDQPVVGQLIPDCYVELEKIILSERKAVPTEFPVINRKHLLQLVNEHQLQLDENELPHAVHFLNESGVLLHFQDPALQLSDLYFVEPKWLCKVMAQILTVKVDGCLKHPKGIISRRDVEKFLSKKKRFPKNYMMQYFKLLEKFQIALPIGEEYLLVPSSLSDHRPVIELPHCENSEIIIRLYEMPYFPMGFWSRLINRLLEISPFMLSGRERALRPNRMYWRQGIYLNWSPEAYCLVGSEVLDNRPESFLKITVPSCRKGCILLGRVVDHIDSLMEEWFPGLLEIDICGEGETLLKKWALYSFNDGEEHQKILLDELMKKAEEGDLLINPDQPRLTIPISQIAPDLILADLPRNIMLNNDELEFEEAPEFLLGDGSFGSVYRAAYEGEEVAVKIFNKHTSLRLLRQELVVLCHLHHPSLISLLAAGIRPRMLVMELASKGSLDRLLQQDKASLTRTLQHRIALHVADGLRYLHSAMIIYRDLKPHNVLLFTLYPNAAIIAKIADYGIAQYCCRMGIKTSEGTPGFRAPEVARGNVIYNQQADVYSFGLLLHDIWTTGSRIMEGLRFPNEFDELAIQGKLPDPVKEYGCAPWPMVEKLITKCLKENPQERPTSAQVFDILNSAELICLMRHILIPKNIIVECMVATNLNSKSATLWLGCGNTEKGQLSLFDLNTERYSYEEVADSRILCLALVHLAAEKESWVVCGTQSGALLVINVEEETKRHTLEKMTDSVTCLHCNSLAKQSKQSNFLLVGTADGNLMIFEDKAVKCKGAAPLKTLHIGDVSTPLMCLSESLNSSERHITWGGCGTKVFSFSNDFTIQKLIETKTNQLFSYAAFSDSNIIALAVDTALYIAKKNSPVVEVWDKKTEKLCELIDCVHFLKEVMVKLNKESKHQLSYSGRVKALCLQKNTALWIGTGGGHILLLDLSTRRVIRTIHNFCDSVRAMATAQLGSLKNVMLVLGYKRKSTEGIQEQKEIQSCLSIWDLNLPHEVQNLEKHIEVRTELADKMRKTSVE
T1 sequence (Q5S007 whole entry, the tested form may be a part): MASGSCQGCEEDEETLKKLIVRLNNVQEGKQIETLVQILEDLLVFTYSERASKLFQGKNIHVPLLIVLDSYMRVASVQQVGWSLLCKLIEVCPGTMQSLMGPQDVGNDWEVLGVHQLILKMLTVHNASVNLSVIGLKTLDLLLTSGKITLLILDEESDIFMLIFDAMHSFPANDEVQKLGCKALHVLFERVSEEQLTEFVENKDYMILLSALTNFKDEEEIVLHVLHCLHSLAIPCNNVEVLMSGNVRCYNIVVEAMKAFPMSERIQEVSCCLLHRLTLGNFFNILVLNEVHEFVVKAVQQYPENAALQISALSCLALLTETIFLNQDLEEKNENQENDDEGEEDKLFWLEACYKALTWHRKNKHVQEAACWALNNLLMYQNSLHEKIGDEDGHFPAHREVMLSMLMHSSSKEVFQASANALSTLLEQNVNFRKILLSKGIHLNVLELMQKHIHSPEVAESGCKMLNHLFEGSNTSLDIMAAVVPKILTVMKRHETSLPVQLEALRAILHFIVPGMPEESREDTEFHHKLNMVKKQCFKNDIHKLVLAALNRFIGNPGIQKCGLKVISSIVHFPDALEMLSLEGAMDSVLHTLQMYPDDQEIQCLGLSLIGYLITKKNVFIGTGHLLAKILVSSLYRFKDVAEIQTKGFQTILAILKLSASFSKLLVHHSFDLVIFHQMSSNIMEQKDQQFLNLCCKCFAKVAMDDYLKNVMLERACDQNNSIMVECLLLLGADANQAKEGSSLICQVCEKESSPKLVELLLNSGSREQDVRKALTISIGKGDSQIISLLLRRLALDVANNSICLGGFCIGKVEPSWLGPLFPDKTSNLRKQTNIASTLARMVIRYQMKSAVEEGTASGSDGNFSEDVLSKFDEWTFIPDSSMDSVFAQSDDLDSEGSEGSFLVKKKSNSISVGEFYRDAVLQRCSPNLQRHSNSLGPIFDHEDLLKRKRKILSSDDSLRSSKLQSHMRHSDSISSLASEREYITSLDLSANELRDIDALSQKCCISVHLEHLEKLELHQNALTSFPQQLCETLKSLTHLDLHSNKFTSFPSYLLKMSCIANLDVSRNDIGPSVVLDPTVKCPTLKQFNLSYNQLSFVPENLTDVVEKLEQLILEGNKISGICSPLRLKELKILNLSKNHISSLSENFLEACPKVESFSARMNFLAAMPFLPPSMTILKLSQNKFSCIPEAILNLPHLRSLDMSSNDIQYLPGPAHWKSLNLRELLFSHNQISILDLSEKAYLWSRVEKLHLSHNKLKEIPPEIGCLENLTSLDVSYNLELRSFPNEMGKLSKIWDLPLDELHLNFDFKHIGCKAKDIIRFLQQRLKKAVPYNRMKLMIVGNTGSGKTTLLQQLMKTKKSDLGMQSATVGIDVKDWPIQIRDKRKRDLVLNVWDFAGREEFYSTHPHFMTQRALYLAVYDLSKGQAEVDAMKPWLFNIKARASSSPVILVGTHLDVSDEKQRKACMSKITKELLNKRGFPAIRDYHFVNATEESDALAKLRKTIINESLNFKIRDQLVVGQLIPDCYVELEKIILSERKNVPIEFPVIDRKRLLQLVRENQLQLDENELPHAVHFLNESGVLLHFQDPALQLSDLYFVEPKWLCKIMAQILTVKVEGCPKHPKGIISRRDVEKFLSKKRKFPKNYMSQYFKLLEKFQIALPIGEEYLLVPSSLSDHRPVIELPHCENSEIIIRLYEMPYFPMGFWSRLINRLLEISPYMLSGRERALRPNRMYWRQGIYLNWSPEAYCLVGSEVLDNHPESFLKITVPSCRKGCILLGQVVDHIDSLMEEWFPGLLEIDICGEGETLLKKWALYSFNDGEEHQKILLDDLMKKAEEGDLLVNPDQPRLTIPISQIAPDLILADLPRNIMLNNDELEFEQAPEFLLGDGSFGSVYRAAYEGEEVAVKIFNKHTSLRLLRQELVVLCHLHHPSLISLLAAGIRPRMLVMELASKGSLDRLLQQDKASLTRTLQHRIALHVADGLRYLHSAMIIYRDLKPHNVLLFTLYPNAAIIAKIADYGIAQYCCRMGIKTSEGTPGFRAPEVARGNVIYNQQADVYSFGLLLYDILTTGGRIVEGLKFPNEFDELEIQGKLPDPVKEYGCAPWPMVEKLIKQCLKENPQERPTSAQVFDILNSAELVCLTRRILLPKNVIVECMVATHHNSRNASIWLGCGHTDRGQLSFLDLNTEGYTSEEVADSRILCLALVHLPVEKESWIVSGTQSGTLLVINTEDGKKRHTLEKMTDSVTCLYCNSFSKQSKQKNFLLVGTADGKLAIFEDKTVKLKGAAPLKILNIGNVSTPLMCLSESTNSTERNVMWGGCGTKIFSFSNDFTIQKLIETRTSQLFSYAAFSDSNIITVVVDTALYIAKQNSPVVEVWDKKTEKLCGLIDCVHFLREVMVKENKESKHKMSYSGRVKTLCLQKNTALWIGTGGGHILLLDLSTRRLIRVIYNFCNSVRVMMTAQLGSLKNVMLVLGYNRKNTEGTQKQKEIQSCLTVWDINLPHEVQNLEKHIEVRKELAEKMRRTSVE
Leucine-rich repeat serine/threonine-protein kinase 2 (Homo sapiens, UniProt Q5S007, G2019S), sequence (Q5S007 whole entry G2019S, the tested form may be a part): as the sequence (Q5S007 whole entry, the tested form may be a part) above, with G2019S counted along it
Leucine-rich repeat serine/threonine-protein kinase 2 (Homo sapiens), Q5S007 [G2019S], sequence (Q5S007 whole entry G2019S, the tested form may be a part): as the sequence (Q5S007 whole entry, the tested form may be a part) above, with G2019S counted along it

CCCOc1ccc2nc(NC(=O)c3ccc(N4CCOCC4)cc3)sc2c1 showed an inhibition [1] of 13%.

With N#Cc1cccc(-c2c[nH]c3ncnc(N4CCOCC4)c23)c1 the “fold change (FC)” value [2] was 1.8 - 2.4, the Activity (Mus musculus [3]) was “Active” and the Activity (Mus musculus [4]) was “Active”.

With Cc1cnc(-c2cnc(NCCNc3ccc(C#N)cn3)nc2-c2ccc(Cl)cc2Cl)[nH]1 the inhibition [5] was “Dose-dependent effect”.

Cc1cc(-c2ccc3nc(Nc4ccccc4)nn3c2)cc(C)c1O gave an IC50 [6] of 0.02 µM and an IC50 [7] of 0.02 µM.

Work on COc1ccc2cc(C(=O)Nc3nc4ccc(F)cc4s3)ccc2c1 yielded an inhibition [1] of 16%.

With O=C(Nc1nc2ccc(F)cc2s1)c1ccc(N2CCOCC2)cc1 the “fold change (FC)” value [2] was 1.8 - 2.4, the inhibition [8] was “Active” and the inhibition [9] was “inactive”. For the same molecule, the Activity (Mus musculus [3]) was “Active”, the Activity (Mus musculus [4]) was “Active” and the IC50 [6] was 0.17 µM. For the same molecule, the fold change (FC) [10] was 2, the inhibition [5] was “Dose-dependent effect” and the fold change (FC) [11] was 1.58. The inhibition [12] was 55%, the inhibition [1] was 66% and the IC50 [7] was 0.18 µM.

With Cc1ccc2nc(NC(=O)c3ccc(N4CCOCC4)cc3)sc2c1 the IC50 [6] was 0.48 µM, the fold change (FC) [10] was 1.79 and the fold change (FC) [11] was 1.76. The inhibition [12] was 71% and the inhibition [1] was 61%.

In the case of O=C(Nc1nc2ccc(F)cc2s1)c1ccccc1, the Papp at 2.5 h [13] is reported as 150 nm/s, the “fold change (FC)” value [2] is reported as 1.8 - 2.4 and the inhibition [8] is reported as “Active”. For the same molecule, the inhibition [9] was “inactive”, the Activity (Mus musculus [3]) was “Active” and the Activity (Mus musculus [4]) was “Active”. For the same molecule, the IC50 [6] was 0.52 µM, the fold change (FC) [10] was 2.29 and the inhibition [5] was “Dose-dependent effect”. The fold change (FC) [11] was 1.43, the inhibition [12] was 79% and the inhibition [1] was 81%. It also gave an IC50 [7] of 0.52 µM.

Work on CC(C)c1ccc2nc(NC(=O)c3ccc(N4CCOCC4)cc3)sc2c1 yielded a Papp at 2.5 h [13] of 43 nm/s, an IC50 [6] of 3.49 µM and a fold change (FC) [10] of 1.22. For the same molecule, the fold change (FC) [11] was 1.19, the inhibition [12] was 70% and the inhibition [1] was 48%. For the same molecule, the IC50 [7] was 1.12 µM.

O=C(CCCC(=O)c1ccccc1)Nc1nc2ccc(F)cc2s1 gave an inhibition [1] of 11%.

O=C(Nc1nc2ccc(C(F)(F)F)cc2s1)c1ccc(N2CCOCC2)cc1 gave an IC50 [6] of 2.27 µM, an inhibition [12] of 69% and an inhibition [1] of 51%. The IC50 [7] was 0.28 µM.

With O=C(Nc1nc2ccc(Cl)cc2s1)c1ccc(N2CCOCC2)cc1 the IC50 [6] was 0.37 µM, the inhibition [12] was 50% and the inhibition [1] was 60%.

Molecule Cc1cccc2sc(NC(=O)c3ccc(N4CCOCC4)cc3)nc12 has an inhibition [1] of 18%.

For COc1ccc2nc(NC(=O)c3ccc(N4CCOCC4)cc3)sc2c1, the inhibition [12] was 93%, the inhibition [1] was 73% and the IC50 [7] was 0.44 µM.

Molecule CCOc1ccc2nc(NC(=O)c3ccc(N4CCOCC4)cc3)sc2c1 has an IC50 [6] of 0.3 µM, an inhibition [12] of 85% and an inhibition [1] of 80%.

Molecule O=C(Nc1nc2ccc(F)cc2s1)c1ccc(Cl)cc1 has an IC50 [6] of 4.46 µM, an inhibition [12] of 67% and an inhibition [1] of 68%. The IC50 [7] was 5.64 µM.

CCOC(=O)c1ccc2nc(NC(=O)c3ccc(N4CCOCC4)cc3)sc2c1 gave an inhibition [1] of 22%.

For O=C(Nc1nc2ccccc2s1)c1ccc(N2CCOCC2)cc1, the “fold change (FC)” value [2] was 1.8 - 2.4, the inhibition [8] was “Active” and the inhibition [9] was “inactive”. For the same molecule, the Activity (Mus musculus [3]) was “Active”, the Activity (Mus musculus [4]) was “Active” and the fold change (FC) [10] was 2.2. For the same molecule, the inhibition [5] was “Dose-dependent effect”, the inhibition [14] was less than 35% and the inhibition [15] was “Active”. The fold change (FC) [11] was 3.25, the inhibition [16] was “Active” and the inhibition [12] was 85%. The inhibition [1] was 75%, the IC50 [7] was 0.37 µM and the inhibition [17] was “Active”.

CS(=O)(=O)c1ccc2nc(NC(=O)c3ccc(N4CCOCC4)cc3)sc2c1 gave an inhibition [1] of 77%.

With O=C(Nc1nc2ccc(Br)cc2s1)c1ccc(N2CCOCC2)cc1 the Papp at 2.5 h [13] was 42 nm/s, the “fold change (FC)” value [2] was 1.8 - 2.4 and the inhibition [8] was “Active”. The inhibition [9] was “inactive”, the Activity (Mus musculus [3]) was “Active” and the Activity (Mus musculus [4]) was “Active”. For the same molecule, the IC50 [6] was 0.51 µM, the fold change (FC) [10] was 2 and the inhibition [5] was “Dose-dependent effect”. For the same molecule, the inhibition [15] was “Active”, the fold change (FC) [11] was 1.25 and the inhibition [16] was “Active”. The inhibition [12] was 70%, the inhibition [1] was 75% and the IC50 [7] was 0.26 µM. For the same molecule, the inhibition [17] was “Active”.

With O=C(Nc1nc2c(Cl)cccc2s1)c1ccc(N2CCOCC2)cc1 the inhibition [1] was 32%.

From ChEMBL document CHEMBL4402549, “Benzothiazole-Based LRRK2 Inhibitors as Wnt Enhancers and Promoters of Oligodendrocytic Fate” (J Med Chem, 2020)
